Data taken from ChEMBL document CHEMBL1153433, “Design and synthesis of 2-amino-4-methylpyridine analogues as inhibitors for inducible nitric oxide synthase and in vivo evaluation of [18F]6-(2-fluoropropyl)-4-methyl-pyridin-2-amine as a potential PET tracer for inducible nitric oxide synthase” (J Med Chem, 2009).

Assays:
[1] = target: Nitric oxide synthase, inducible (Homo sapiens, UniProt P35228); assay: Inhibition of human recombinant iNOS using 1 mM […] and 2 uM L-arginine after 30 mins
In short: (§1)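 Recombinant human NOS, scintillation proximity kit. Buffer: 50 mM Tris pH 7.4, 1.0 mM NADPH, 3.8 μM each of FMN, FAD and tetrahydrobiopterin, 2.0 mM DTT, 2.0 μM L-arginine. eNOS and nNOS buffer also had 20 μg/mL calmodulin and 1 mM CaCl2. Started with [3H]arginine, 30 min at room temperature, stopped with yttrium-silicate arginine-binding beads, counted after 2 h settling. IC50 mean ± SD, N ≥ 3.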

Nitric oxide synthase 3 = target: T1, Nitric oxide synthase 3 (Homo sapiens, UniProt P29474); assay: Inhibition of human recombinant eNOS using 1 mM […] and 2 uM L-arginine after 30 mins; in short: as §1
T1 sequence (P29474 whole entry): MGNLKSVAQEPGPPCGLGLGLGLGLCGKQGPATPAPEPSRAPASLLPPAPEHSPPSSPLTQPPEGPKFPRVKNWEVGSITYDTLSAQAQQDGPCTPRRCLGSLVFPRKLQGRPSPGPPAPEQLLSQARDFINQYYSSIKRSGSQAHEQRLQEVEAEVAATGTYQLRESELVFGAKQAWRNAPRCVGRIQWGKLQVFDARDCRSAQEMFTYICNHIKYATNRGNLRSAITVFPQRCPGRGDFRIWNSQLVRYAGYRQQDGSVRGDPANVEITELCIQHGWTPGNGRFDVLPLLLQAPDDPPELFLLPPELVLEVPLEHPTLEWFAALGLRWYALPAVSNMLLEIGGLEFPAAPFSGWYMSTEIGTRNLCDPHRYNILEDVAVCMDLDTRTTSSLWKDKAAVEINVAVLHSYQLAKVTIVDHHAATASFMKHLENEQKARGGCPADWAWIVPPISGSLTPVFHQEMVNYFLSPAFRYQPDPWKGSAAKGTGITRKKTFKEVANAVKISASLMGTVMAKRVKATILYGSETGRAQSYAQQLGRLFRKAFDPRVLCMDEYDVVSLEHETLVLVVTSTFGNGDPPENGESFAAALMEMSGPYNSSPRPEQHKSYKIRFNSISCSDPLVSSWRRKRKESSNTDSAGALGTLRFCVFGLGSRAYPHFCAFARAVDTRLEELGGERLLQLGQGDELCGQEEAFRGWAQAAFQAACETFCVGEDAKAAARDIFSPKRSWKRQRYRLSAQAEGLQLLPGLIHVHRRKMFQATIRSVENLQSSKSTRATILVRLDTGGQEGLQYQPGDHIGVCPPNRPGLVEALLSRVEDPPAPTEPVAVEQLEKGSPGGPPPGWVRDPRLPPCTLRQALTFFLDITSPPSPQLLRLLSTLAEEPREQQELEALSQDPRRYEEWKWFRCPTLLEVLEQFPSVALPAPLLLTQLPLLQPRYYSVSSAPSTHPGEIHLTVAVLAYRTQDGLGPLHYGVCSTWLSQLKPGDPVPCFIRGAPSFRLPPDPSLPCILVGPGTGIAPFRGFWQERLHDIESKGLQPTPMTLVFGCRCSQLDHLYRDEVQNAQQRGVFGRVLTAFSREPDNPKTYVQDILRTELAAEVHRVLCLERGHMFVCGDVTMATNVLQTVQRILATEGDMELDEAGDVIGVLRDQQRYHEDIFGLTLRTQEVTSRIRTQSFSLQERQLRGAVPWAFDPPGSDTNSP

Nitric oxide synthase 1 = Nitric oxide synthase 1 (Homo sapiens, UniProt P29475); assay: Inhibition of human recombinant nNOS using 1 mM […] and 2 uM L-arginine after 30 mins; in short: as §1
Sequence of Nitric oxide synthase 1 (P29475 whole entry): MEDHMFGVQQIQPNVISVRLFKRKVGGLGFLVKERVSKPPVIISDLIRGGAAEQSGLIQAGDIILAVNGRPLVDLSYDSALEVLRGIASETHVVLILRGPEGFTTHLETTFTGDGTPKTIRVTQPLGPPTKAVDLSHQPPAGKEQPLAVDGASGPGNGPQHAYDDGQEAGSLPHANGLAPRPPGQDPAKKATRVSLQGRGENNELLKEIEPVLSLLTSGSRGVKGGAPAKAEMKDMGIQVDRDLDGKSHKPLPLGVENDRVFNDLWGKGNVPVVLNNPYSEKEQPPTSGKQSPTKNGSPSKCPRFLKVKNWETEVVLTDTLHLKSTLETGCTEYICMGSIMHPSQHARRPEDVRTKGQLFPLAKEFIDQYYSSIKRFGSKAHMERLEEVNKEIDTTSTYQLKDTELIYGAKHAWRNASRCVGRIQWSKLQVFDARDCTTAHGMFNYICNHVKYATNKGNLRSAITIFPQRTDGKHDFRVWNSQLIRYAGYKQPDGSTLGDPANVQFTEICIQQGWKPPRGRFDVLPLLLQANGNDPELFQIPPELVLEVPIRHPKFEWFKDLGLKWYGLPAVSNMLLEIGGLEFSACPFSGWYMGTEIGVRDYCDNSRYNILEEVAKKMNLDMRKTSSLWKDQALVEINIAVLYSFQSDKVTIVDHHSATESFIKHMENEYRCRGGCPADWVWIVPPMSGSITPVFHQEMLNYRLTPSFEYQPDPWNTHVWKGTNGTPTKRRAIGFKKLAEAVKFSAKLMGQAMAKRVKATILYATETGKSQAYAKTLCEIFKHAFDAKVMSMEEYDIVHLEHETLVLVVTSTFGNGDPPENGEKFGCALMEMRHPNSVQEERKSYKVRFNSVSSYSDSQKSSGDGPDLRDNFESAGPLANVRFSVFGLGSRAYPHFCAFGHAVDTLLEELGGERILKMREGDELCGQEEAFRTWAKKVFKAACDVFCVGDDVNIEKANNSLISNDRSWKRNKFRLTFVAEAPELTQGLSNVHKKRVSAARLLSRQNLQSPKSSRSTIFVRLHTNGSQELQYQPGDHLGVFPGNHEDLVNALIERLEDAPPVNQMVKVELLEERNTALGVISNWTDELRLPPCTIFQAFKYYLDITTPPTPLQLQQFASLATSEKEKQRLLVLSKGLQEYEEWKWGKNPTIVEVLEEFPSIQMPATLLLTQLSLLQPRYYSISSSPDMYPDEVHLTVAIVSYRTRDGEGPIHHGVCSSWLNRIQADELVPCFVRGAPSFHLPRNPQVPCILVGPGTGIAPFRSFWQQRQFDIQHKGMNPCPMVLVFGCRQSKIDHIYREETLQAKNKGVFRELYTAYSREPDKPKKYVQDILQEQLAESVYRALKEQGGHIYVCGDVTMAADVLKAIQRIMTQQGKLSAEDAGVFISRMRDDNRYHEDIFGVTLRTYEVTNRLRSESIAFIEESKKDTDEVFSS

Sequence of Nitric oxide synthase, inducible (P35228 whole entry): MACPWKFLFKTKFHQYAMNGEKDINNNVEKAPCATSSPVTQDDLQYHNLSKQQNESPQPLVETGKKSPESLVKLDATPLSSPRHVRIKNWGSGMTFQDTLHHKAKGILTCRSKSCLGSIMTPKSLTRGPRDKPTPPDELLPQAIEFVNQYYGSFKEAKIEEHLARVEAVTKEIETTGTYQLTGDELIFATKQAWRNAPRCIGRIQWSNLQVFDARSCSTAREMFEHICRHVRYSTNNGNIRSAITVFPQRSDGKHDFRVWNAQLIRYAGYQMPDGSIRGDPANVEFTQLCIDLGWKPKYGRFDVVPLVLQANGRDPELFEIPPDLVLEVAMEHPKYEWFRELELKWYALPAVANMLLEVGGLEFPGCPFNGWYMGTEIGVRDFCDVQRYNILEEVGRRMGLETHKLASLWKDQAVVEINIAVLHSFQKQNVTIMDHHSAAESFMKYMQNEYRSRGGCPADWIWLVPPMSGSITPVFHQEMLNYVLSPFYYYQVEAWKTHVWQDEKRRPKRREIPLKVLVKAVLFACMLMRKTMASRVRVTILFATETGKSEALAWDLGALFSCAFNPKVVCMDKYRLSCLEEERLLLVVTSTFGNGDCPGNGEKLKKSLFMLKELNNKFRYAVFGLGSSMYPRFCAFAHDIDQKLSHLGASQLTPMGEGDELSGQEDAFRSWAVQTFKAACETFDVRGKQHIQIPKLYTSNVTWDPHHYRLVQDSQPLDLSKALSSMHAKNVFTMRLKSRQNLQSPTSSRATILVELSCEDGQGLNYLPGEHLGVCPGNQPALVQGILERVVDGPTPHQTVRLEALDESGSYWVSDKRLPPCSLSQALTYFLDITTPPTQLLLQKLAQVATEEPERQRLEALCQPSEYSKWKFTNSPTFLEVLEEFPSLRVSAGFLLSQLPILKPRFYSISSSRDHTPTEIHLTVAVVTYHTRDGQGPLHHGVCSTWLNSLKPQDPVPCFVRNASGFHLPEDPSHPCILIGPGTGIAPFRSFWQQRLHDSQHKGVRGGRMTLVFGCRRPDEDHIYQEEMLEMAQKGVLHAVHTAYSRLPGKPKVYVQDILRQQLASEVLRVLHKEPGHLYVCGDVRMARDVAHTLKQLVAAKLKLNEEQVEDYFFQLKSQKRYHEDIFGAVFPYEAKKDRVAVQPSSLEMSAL

| SMILES | IC50 [1] [µM] | IC50 (Nitric oxide synthase 3) [µM] | IC50 (Nitric oxide synthase 1) [µM] |
| --- | --- | --- | --- |
| Cc1cc(N)nc(CCCCF)c1 | 0.17 | – | – |
| Cc1cc(N)nc(CC(C)F)c1 (stereo not drawn) | 0.22 | 1.5 | – |
| CSCCC(C)Cc1cc(C)cc(N)n1 (stereo not drawn) | > 5 | – | – |
| C/C=C/c1cc(C)cc(N)n1 | 0.282 | – | – |
| COCCC(C)Cc1cc(C)cc(N)n1 (stereo not drawn) | > 5 | – | – |
| Cc1cc(N)nc(CCCF)c1 | 0.0576 | 1.43 | 0.514 |
| Cc1cc(N)nc(CC(C)OCCF)c1 (stereo not drawn) | > 5 | – | – |
| Cc1cc(N)nc(CC(C)O)c1 (stereo not drawn) | 1.78 | – | – |
| COC(C)Cc1cc(C)cc(N)n1 (stereo not drawn) | > 5 | – | – |
| Cc1cc(N)nc(CC(C)CCF)c1 (stereo not drawn) | 0.731 | – | – |
